# PostGolgi ctrl: growth inhibition of yeast control strain, primary screen, counter-screen for post-Golgi transport modulator project. efflux-deficient yeast background strain, growth absorbance A615, 16 h. hit rate 5% among 98,000. inhibition, % at 10 µM. AID 738, 2007
# E coli WT exp: growth inhibitors of wild-type E. coli, primary screen, strain BW25113, expanded library, OD600 | growth inhibition, % at 100 µM | OD600 absorbance | hit rate 0.15% among 98,000 | AID 710, 2007;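 active = growth inhibition above about 50% at one test dose, limit read from the data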;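 note: growth measured after 20 h incubation at 37 °C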
# tolC growth inh: growth inhibitors of E. coli tolC mutant, primary screen, strain BW25113 ΔtolC::kan, 384-well. OD615. growth inhibition, % at 10 µM (by protocol). hit rate 2.2% among 65,000. AID 573, 2007;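 active = growth inhibition at or above a cutoff equal to the mean over every tested compound plus 3 SD, cut at about 60% in these data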;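 note: growth measured after 20 h incubation at 37 °C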
#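 Test system: E. coli BW25113 ΔtolC::kan bacteria | Medium: Kanamycin-containing LB broth (50 µg/mL) | Dosing: One dose of 10 µM final | Times: 20 h incubation with compound, 37 °C | Detection: Optical density read at 615 nm | Read-out basis: Percent growth inhibition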
# PostGolgi yeast: phenotypic screen on post-Golgi transport, primary screen; post-Golgi transport phenotypic cell assay; inhibition, % at 10 µM; hit rate 0.9% among 98,000;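 note: yeast cells grown in 1536-well plates; yeast grown about 18 h at 30C before absorbance read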
# Cav3 T inh: Cav3.2 calcium influx blockers – cell-based, Fluo-4 calcium fluorescence, FDSS, MLSMR library, primary screen. Cav3.2-expressing cells; stronger effect = lower value. Voltage-dependent T-type calcium channel subunit alpha-1H (Homo sapiens), O95180. hit rate 4% among 100,000. AID 449739, 2010. B-score at 10 µM;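 active = single-dose well whose peak fluorescence ratio is a statistical outlier from its plate by either plate-standardised score or position-corrected B-score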
# Pyk2 oligo antag: antagonists of Pyk2 self-association, primary screen, Q293 cells, FERM NanoBiT luminescence, HTS; z-score (the deposit names both 25 µM and 10 µM); Protein-tyrosine kinase 2-beta (Homo sapiens), Q14289; stronger effect = lower value; hit rate 0.83% among 99,000; AID 1347419, 2020;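 active = Z-score of -3 or lower, scaled per plate to the spread of control and sample wells; inactive = z-score above -3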;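 note: negative z-score means lost luminescence so less FERM oligomerization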
# * hit, by the source's call; · = not tested or not shown. Rows were chosen to be rich in hits. Some 8.7% of all compounds tested hit in one or more screens of this group. Cut-off read from the data, not from the text of the source, unless noted: active = inhibition above about 30%; inactive = the rest.
SMILES,PostGolgi ctrl,E coli WT exp,tolC growth inh,PostGolgi yeast,Cav3 T inh,Pyk2 oligo antag
CC(C)NC(=O)COC(=O)c1ccc(Cl)c(S(=O)(=O)N2CCCC2)c1,32*,6,·,-3,-0.69,-0.04
O=C(Nc1cccc(-c2nnc(-c3ccco3)o2)c1)C(c1ccccc1)c1ccccc1,13,-13,·,-4,-0.56,-1.2
N#Cc1c(NCCO)nc(NCc2ccccc2)c2c1CCN(Cc1ccccc1)C2,-6,10,7,4,-3.6*,·
O=C(Nc1ccccc1)NC1(C(=O)NCc2cccs2)CCCCC1,23,-6,·,14,0.97,1.7
O=C(CSc1ccc(Cl)cc1)N1CCN(c2ccc(Cl)cc2[N+](=O)[O-])CC1,72*,-14,·,2,-3.8*,-0.23
FC(F)(F)c1nc(N2CCCC2)ncc1-c1nnnn1-c1ccccc1,19,-2,·,-1,-0.93,-1.9
O=C(NCc1ccc2c(c1)OCO2)c1cc(-n2cnnc2)ccc1Cl,46*,4,-15,-8,0.87,-0.23
Cc1oc(CC(C)C)cc1C(=O)Nc1cccc2ccccc12,15,-17,·,-3,-2.1,-1.3
Cc1cc(C)n(-c2nc(NC(C)C)nc(NC(C)C)n2)n1,18,17,88*,-19,1.2,1.9
CN(C)c1cccc(C(=O)Nc2cccc(F)c2)c1,9,5,38,-8,-0.57,0.05
CC(=O)c1ccccc1Oc1nc(CN2CCOCC2)nc2scc(-c3cccs3)c12,42*,-18,11,-3,-2.2,-0.22
COc1cccc(CSc2nc3ccccc3cc2C=O)c1,51*,-9,·,33*,-0.76,-0.66
CC(C)c1ccc(NC(=O)Cn2cccc2C2=NC(c3ccccc3)CO2)cc1 (stereo not drawn),·,·,·,·,·,-3
CCS(=O)(=O)N1CCC(C(=O)N2CCOCC2)CC1,3,1,-19,-5,0.57,1
Cc1ccc(N=C(NOC(=O)c2ccccc2)c2nonc2N)c(C)c1,29,2,·,-5,0.017,-0.2
O=C(COc1ccc(Cl)cc1Cl)NCCCCc1ccccc1,42*,-3,·,-5,-1.1,1.5
COC(=O)c1cc(CSc2nc3ccc(C)cc3[nH]2)oc1C,·,·,73*,·,-2.2,2.1
S=c1nc(C2CCCCC2)[nH][nH]1,3,2,-36,-7,0.54,1.5
C=CCN(CC=C)C(=S)NC(=O)c1ccc(-c2ccccc2)cc1,7,6,·,25,-4.4*,-0.36
Cc1noc(C)c1CSc1nnc(-c2ccccc2)n1N,0,1,·,4,-0.29,0.01
O=C(/C=C/c1ccccc1)NC(NC(=S)Nc1ccc(Cl)cc1)C(Cl)(Cl)Cl (stereo not drawn),13,-3,·,-4,-7.4*,-2.4
Cc1nnc(SC(C)C(=O)Nc2ccc(Cl)cn2)n1Cc1ccccc1 (stereo not drawn),27,2,3,-8,-1.6,-0.23
COC(=O)c1cc(C(=O)OC)cc(N2C(=O)CN=C2Nc2nc(C)cc(C)n2)c1,0,-5,-9,6,-0.15,0.58
COC(=O)C1=C(CN2CCc3ccccc32)NC(=O)NC1c1cc(C)ccc1C (stereo not drawn),32*,-1,45,-10,·,-0.87
Cc1cc(NCCN2CCOCC2)n2nc(C)c(-c3ccc(Cl)cc3)c2n1,34*,-4,14,47*,2.7,0.34
SMILES,PostGolgi ctrl,E coli WT exp,tolC growth inh,PostGolgi yeast,Cav3 T inh,Pyk2 oligo antag
C=CCn1c(C)cc(C(=O)CN2C(=O)NC3(CCCc4ccccc43)C2=O)c1C (stereo not drawn),7,-3,·,13,-0.82,-0.03
CSc1cccc(NS(=O)(=O)c2ccc(F)cc2)c1,3,24,29,-7,-7*,-0.55
Cc1ccc2nc3sc(C(=O)Nc4ccc(N5CCOCC5)cc4)c(N)c3cc2c1,-3,0,·,17,·,·
COc1ccc(CSCC(=O)N/N=C/c2ccccc2OCc2ccccc2)cc1,21,-20,·,1,-5.8*,0.74
COc1ccccc1CN1C(=O)CCC1(C)C(=O)NC1CCCCCC1 (stereo not drawn),21,2,-13,-3,0.41,0.13
CCCNC(=S)N(Cc1ccccc1)Cc1nc2ccccc2c(=O)[nH]1,·,·,·,·,·,-0.71
CCOC(=O)NC(Nc1ccc(S(N)(=O)=O)cc1)(C(=O)OCC)C(F)(F)F (stereo not drawn),0,1,-6,32*,-0.48,-0.24
CCn1nnnc1SCC(=O)Nc1ccc(OCc2ccccc2)cc1,3,-16,-13,0,-0.94,0.13
O=S(=O)(c1ccc2c(c1)OCCO2)N1CCN(c2nc3ccccc3s2)CC1,21,-3,7,3,0.036,-1.9
O=c1c2ccccc2nc(-c2ccco2)n1Cc1ccccc1,24,-3,-7,14,-0.2,-0.86
Cc1cccc(Nc2nc(N)nc(CN3CCN(c4ccccc4F)CC3)n2)c1,·,·,46,·,-4.9*,-0.42
COCCN1C(=O)N[C@@H](c2ccco2)C(C(C)=O)=C1C,·,·,·,·,0.56,·
CCCCOc1ccc(-c2ncc(Cl)cn2)cc1,6,-7,5,-4,0.76,0.73
COc1ccc(C2(C(=O)NCc3ccco3)CCCC2)cc1OC,2,2,·,-4,0.56,0.56
Cc1cccc(OCCNc2cc(N3CCOCC3)ccc2[N+](=O)[O-])c1,66*,-5,·,-3,0.079,-1.7
CC(=O)c1cccc(NC(=O)CN(c2ccc(C)cc2)S(=O)(=O)c2cccc3nonc23)c1,34*,-5,16,-4,-1.5,-1.1
COc1cc(Br)c(C(C)NC(=O)c2cccc(Br)c2)cc1OC (stereo not drawn),1,4,·,-4,-1.6,-3.2*
Cc1sc2nc(CSCC(=O)Nc3ccccc3C#N)[nH]c(=O)c2c1C,·,·,·,·,·,0.08
Nc1c(C(=O)NCc2ccc(F)cc2)c2nc3ccccc3nc2n1CCCN1CCOCC1,73*,10,·,101*,-2.9,0.22
COc1cccc(-c2cc(C(=O)N3CCc4ccccc4C3)no2)c1,21,-8,90*,1,-2.3,0.25
CCSc1ccccc1C(=O)Nc1cccc(OC)c1,5,3,1,0,-0.28,-0.08
S=c1[nH]nc(-c2ccncc2)n1Cc1ccco1,9,7,5,16,-0.34,0.11
CC(C)Nc1ccc(C(CC(N)=O)NC(=O)Cc2ccc(Cl)cc2)cc1[N+](=O)[O-] (stereo not drawn),·,·,·,·,-0.023,·
O=C(Nc1ccc(Cl)cc1Cl)c1n[nH]c(Cn2cncn2)n1,8,-5,·,-6,0.25,0.34

# From PubChem BioAssay
